Results on 39 compounds are retold here after ChEMBL document CHEMBL4765308, “N-alkylpiperidine carbamates as potential anti-Alzheimer's agents” (Eur J Med Chem, 2020).

Bounds are passed on as bounds.

In assay [1] the target is T1, Amine oxidase [flavin-containing] B (Homo sapiens, UniProt P27338).
T1 sequence (P27338 whole entry): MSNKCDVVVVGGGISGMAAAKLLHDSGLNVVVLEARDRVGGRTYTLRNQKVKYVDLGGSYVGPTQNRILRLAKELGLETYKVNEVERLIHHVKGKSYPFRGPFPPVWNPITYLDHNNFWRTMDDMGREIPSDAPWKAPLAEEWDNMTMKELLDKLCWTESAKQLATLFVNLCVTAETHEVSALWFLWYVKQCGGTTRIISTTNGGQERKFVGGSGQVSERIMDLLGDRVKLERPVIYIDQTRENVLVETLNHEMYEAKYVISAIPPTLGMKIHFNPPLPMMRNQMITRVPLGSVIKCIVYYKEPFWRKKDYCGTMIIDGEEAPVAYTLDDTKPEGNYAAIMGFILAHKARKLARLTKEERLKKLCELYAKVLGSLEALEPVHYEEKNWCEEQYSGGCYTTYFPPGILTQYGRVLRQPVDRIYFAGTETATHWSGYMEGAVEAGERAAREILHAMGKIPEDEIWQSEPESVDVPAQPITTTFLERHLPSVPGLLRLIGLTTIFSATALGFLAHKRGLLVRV
The experiment in a line: Inhibition of human recombinant microsomal MAO-B expressed in baculovirus-infected BTI-TN-5B1-4 cells assessed as inhibition of H2O2 production using p-tyramine as substrate preincubated for 15 mins followed by substrate addition by Amplex Red reagent based fluorescence analysis. The method, boiled down: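 Recombinant human MAO-A or MAO-B (insect-cell microsomes) preincubated with compound 15 min at 37 °C in 50 mM sodium phosphate, pH 7.4, 0.05% Triton X-114. Reaction started with 1 mM p-tyramine, 250 µM Amplex Red and 2 U/mL HRP (final concentrations). Resorufin fluorescence (ex 530/em 590 nm) followed for 20 min at 37 °C, duplicates. Blank-corrected residual activity; IC50 from a four-parameter Hill fit.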

Another assay has as its target Acetylcholinesterase (Homo sapiens, UniProt P22303). The experiment in a line: Inhibition of human AChE using acetylthiocholine iodide as substrate preincubated with enzyme for 30 mins followed by substrate addition by Ellman's method.
In the next assay the target is Cholinesterase (Homo sapiens, UniProt P06276). The experiment in a line: Inhibition of human BuchE using butyrylthiocholine iodide as substrate preincubated for 30 mins followed by substrate addition by Ellman's method.
Cholinesterase, sequence (P06276 whole entry): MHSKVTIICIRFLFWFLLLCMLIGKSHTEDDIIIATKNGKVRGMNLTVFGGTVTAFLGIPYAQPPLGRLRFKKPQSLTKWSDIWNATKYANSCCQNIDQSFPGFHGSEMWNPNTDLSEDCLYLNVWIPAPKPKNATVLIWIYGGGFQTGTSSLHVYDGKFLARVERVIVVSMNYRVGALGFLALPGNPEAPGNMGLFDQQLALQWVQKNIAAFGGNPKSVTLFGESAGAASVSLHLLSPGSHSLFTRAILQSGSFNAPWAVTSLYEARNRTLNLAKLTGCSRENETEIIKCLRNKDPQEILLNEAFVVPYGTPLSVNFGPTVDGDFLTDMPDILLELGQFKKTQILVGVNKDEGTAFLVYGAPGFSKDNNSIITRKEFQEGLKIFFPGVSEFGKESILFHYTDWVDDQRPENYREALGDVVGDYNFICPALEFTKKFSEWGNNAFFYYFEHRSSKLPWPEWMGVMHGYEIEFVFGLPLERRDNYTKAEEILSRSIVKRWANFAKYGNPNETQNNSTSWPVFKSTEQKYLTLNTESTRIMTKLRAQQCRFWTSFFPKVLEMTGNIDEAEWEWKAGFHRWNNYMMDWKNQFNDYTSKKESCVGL
The target in assay [2] is T2, Amine oxidase [flavin-containing] A (Homo sapiens, UniProt P21397).
T2 sequence (P21397 whole entry): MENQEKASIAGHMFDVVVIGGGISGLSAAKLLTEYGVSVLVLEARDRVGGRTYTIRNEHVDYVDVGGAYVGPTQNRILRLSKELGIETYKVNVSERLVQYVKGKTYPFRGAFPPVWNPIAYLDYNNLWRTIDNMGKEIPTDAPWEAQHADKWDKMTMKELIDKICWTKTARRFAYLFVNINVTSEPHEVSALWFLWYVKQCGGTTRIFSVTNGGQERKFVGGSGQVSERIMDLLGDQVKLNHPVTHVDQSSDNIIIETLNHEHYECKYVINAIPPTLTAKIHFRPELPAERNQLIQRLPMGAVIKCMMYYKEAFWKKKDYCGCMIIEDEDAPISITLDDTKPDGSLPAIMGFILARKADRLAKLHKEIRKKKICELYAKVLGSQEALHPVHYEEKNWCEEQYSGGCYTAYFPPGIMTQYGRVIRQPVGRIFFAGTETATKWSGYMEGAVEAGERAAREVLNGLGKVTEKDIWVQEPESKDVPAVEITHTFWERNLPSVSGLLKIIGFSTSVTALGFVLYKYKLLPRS
The experiment in a line: Inhibition of human recombinant microsomal MAO-A expressed in baculovirus-infected BTI-TN-5B1-4 cells assessed as inhibition of H2O2 production using p-tyramine as substrate preincubated for 15 mins followed by substrate addition by Amplex Red reagent based fluorescence analysis.

Acetylcholinesterase, sequence (P22303 whole entry): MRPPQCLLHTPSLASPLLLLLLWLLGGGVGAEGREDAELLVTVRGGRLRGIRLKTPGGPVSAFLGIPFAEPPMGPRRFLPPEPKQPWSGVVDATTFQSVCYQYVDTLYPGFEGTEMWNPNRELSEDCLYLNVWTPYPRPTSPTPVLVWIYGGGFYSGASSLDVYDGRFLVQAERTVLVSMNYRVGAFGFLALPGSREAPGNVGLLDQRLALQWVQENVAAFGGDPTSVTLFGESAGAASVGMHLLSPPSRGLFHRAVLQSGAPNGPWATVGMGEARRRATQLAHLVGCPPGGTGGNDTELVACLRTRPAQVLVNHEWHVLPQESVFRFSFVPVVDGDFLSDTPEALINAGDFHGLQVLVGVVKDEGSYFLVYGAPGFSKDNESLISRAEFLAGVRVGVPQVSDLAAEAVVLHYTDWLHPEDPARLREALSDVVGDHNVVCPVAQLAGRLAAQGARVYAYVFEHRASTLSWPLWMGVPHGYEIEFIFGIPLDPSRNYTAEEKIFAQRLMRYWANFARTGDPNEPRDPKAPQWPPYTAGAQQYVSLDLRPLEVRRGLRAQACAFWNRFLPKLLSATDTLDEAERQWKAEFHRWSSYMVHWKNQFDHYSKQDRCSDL

By IC50 is commonly meant the concentration at which inhibition is half-maximal. Regarding `OC1CCN(Cc2ccccc2)CC1`, the IC50 (in assay [1]; against Acetylcholinesterase; at Cholinesterase; in assay [2]) was above 100 µM throughout.
Take `C#CCN1CCCC(COC(=O)Nc2ccc(C(C)C)cc2)C1` (stereo unspecified): the IC50 in assay [1] is 2.86 µM; on Acetylcholinesterase, above 100 µM; on Cholinesterase, 17.8 µM; in assay [2], above 100 µM.
Consider `C#CCN1CCC(OC(=O)Nc2ccccc2)CC1`, for which the IC50 is above 100 µM in assay [1], above 100 µM on Acetylcholinesterase, 19.1 µM on Cholinesterase and above 100 µM in assay [2].
On to `C#CCN1CCCC(COC(=O)Nc2ccccc2)C1` (stereo unspecified), for which the half-inhibitory concentration (IC50) in assay [1] was above 100 µM; against Acetylcholinesterase, above 100 µM; on Cholinesterase, 29.6 µM; in assay [2], above 100 µM.
Turning to `O=C(Nc1ccccc1)OCC1CCCN(C2Cc3ccccc3C2)C1` (stereo unspecified), the IC50 is above 100 µM in assay [1], above 100 µM at Acetylcholinesterase, 0.18 µM against Cholinesterase and above 100 µM in assay [2].
As to `C#CCN1CCCC(O)C1` (stereo unspecified), the IC50 (in assay [1]; on Acetylcholinesterase; at Cholinesterase; in assay [2]) was above 100 µM each time.
In the case of `OCC1CCCN(Cc2ccccc2)C1` (stereo unspecified), the IC50 (in assay [1]; on Acetylcholinesterase; on Cholinesterase; in assay [2]) was above 100 µM in each case.
For the compound `CC(C)c1ccc(NC(=O)OCC2CCN(C3Cc4ccccc4C3)CC2)cc1`, the IC50 in assay [1] is above 100 µM; on Acetylcholinesterase, 4.08 µM; on Cholinesterase, above 100 µM; in assay [2] it was above 100 µM.
With `O=C(Nc1ccccc1)OCC1CCN(C2Cc3ccccc3C2)CC1`, the IC50 in assay [1] was above 100 µM; against Acetylcholinesterase, above 100 µM; against Cholinesterase it was 1.43 µM; in assay [2] it was above 100 µM.
On to `C#CCN1CCCC(OC(=O)Nc2ccccc2)C1` (stereo unspecified), for which the IC50 in assay [1] is above 100 µM; against Acetylcholinesterase, above 100 µM; on Cholinesterase it was 84.5 µM; in assay [2], above 100 µM.
Turning to `O=C(Nc1ccccc1)OC1CCN(C2Cc3ccccc3C2)CC1`, the IC50 was above 100 µM in assay [1], 19.2 µM against Acetylcholinesterase, 18.1 µM at Cholinesterase and above 100 µM in assay [2].
Turning to `C#CCN1CCCC(CO)C1` (stereo unspecified), the IC50 (in assay [1]; at Acetylcholinesterase; at Cholinesterase; in assay [2]) was above 100 µM in each case.
On to `CCN(C)C(=O)OC1CCCN(C2Cc3ccccc3C2)C1` (stereo unspecified), for which the IC50 in assay [1] was above 100 µM; on Acetylcholinesterase, above 100 µM; against Cholinesterase, 9.69 µM; in assay [2], above 100 µM.
Take `CC(C)c1ccc(NC(=O)OC2CCCN(C3Cc4ccccc4C3)C2)cc1` (stereo unspecified): the IC50 is above 100 µM in assay [1], 7.91 µM against Acetylcholinesterase, above 100 µM against Cholinesterase and above 100 µM in assay [2].
`CCN(C)C(=O)OC1CCN(C2Cc3ccccc3C2)CC1`: the IC50 in assay [1] was above 100 µM; at Acetylcholinesterase, above 100 µM; against Cholinesterase, 40.8 µM; in assay [2] it was above 100 µM.
With `CCN(C)C(=O)OC1CCN(Cc2ccccc2)CC1`, the IC50 (in assay [1]; against Acetylcholinesterase; at Cholinesterase; in assay [2]) was above 100 µM each time.
Regarding `C#CCN1CCC(OC(=O)N(C)CC)CC1`, the IC50 in assay [1] was above 100 µM; at Acetylcholinesterase it was above 100 µM; against Cholinesterase, 11.4 µM; in assay [2] it was above 100 µM.
For the compound `O=C(Nc1ccccc1)OCC1CCCN(Cc2ccccc2)C1` (stereo unspecified), the IC50 in assay [1] is 39.5 µM; at Acetylcholinesterase it was 67.1 µM; on Cholinesterase, 0.52 µM; in assay [2], above 100 µM.
The like results for `O=C(Nc1ccccc1)OC1CCCN(Cc2ccccc2)C1` (stereo unspecified) were, in that order, 33.3 µM, above 100 µM, 0.46 µM and above 100 µM.
Consider `OC1CCN(C2Cc3ccccc3C2)CC1`, for which the IC50 (in assay [1]; at Acetylcholinesterase; on Cholinesterase; in assay [2]) was above 100 µM in each case.
As for `C#CCN1CCC(COC(=O)Nc2ccccc2)CC1`, the IC50 in assay [1] is 10.3 µM; against Acetylcholinesterase, above 100 µM; on Cholinesterase, 14.4 µM; in assay [2], above 100 µM.
Consider `CC(C)c1ccc(NC(=O)OCC2CCCN(C3Cc4ccccc4C3)C2)cc1` (stereo unspecified), for which the IC50 is above 100 µM in assay [1], 18.7 µM at Acetylcholinesterase, 0.442 µM against Cholinesterase and above 100 µM in assay [2].
Regarding `CC(C)c1ccc(NC(=O)OC2CCN(C3Cc4ccccc4C3)CC2)cc1`, the IC50 was above 100 µM in assay [1], 2.31 µM against Acetylcholinesterase, above 100 µM against Cholinesterase and above 100 µM in assay [2].
As for `C#CCN1CCC(O)CC1`, the IC50 (in assay [1]; at Acetylcholinesterase; against Cholinesterase; in assay [2]) was above 100 µM throughout.
As to `C#CCN1CCC(CO)CC1`, the half-inhibitory concentration (IC50) (in assay [1]; against Acetylcholinesterase; against Cholinesterase; in assay [2]) was above 100 µM each time.
Consider `C#CCN1CCCC(COC(=O)N(C)CC)C1` (stereo unspecified), for which the IC50 (in assay [1]; on Acetylcholinesterase; against Cholinesterase; in assay [2]) was above 100 µM each time.
As for `CCN(C)C(=O)OCC1CCCN(Cc2ccccc2)C1` (stereo unspecified), the IC50 in assay [1] was above 100 µM; against Acetylcholinesterase, 96.6 µM; on Cholinesterase, 7.23 µM; in assay [2] it was above 100 µM.
In the case of `C#CCN1CCC(COC(=O)Nc2ccc(C(C)C)cc2)CC1`, the IC50 in assay [1] was 0.316 µM; against Acetylcholinesterase, above 100 µM; at Cholinesterase it was 24.3 µM; in assay [2], above 100 µM.
Turning to `C#CCN1CCC(COC(=O)N(C)CC)CC1`, the IC50 (in assay [1]; at Acetylcholinesterase; at Cholinesterase; in assay [2]) was above 100 µM each time.
For `OCC1CCN(Cc2ccccc2)CC1`, the IC50 (in assay [1]; at Acetylcholinesterase; against Cholinesterase; in assay [2]) was above 100 µM throughout.
`CCN(C)C(=O)OC1CCCN(Cc2ccccc2)C1` (stereo unspecified): the IC50 in assay [1] is above 100 µM; against Acetylcholinesterase, above 100 µM; against Cholinesterase, 21 µM; in assay [2], above 100 µM.
On to `OC1CCCN(C2Cc3ccccc3C2)C1` (stereo unspecified), for which the IC50 (in assay [1]; against Acetylcholinesterase; against Cholinesterase; in assay [2]) was above 100 µM each time.
Consider `O=C(Nc1ccccc1)OC1CCN(Cc2ccccc2)CC1`, for which the IC50 was above 100 µM in assay [1], above 100 µM against Acetylcholinesterase, 6.55 µM on Cholinesterase and above 100 µM in assay [2].
Regarding `CC(C)c1ccc(NC(=O)OC2CCN(Cc3ccccc3)CC2)cc1`, the IC50 in assay [1] was above 100 µM; on Acetylcholinesterase it was above 100 µM; against Cholinesterase, 1.74 µM; in assay [2], above 100 µM.
In the case of `CCN(C)C(=O)OCC1CCN(Cc2ccccc2)CC1`, the IC50 in assay [1] is above 100 µM; at Acetylcholinesterase it was 72 µM; against Cholinesterase it was 46 µM; in assay [2], above 100 µM.
For the compound `CCN(C)C(=O)OCC1CCCN(C2Cc3ccccc3C2)C1` (stereo unspecified), the IC50 was above 100 µM in assay [1], above 100 µM at Acetylcholinesterase, 9.39 µM against Cholinesterase and above 100 µM in assay [2].
For `CC(C)c1ccc(NC(=O)OCC2CCCN(Cc3ccccc3)C2)cc1` (stereo unspecified), the IC50 in assay [1] was above 100 µM; at Acetylcholinesterase, 15.1 µM; against Cholinesterase, 0.118 µM; in assay [2] it was above 100 µM.
In the case of `CC(C)c1ccc(NC(=O)OC2CCCN(Cc3ccccc3)C2)cc1` (stereo unspecified), the IC50 in assay [1] is 29.3 µM; against Acetylcholinesterase it was above 100 µM; against Cholinesterase, 3.25 µM; in assay [2], above 100 µM.
Take `OC1CCCN(Cc2ccccc2)C1` (stereo unspecified): the IC50 (in assay [1]; against Acetylcholinesterase; against Cholinesterase; in assay [2]) was above 100 µM throughout.
